Measured values: ChEMBL document CHEMBL4396885, “Thioether-based 2-aminobenzamide derivatives: Novel HDAC inhibitors with potent in vitro and in vivo antitumor activity” (Eur J Med Chem, 2019)

What was measured:
[1] = system: A549; experiment: Cell cycle arrest in human A549 cells assessed as accumulation of cells at S phase at 1 uM after 48 hrs by propidium iodide staining-based flow cytometry (reference value: 12.83%); assay type: functional
[2] = system: A549; experiment: Antiproliferative activity against human A549 cells assessed as decrease in cell viability after 72 hrs by CCK-8 assay; assay type: functional, cell-based; conditions: A549, 72 h
Outline: (§1)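 Cells grown to 70–85% confluence (A375, A549, HCT116 in RPMI1640; HeLa, SMMC7721 in DMEM; 10% FBS, 37 °C, 5% CO2), seeded 4000/well, dosed after 12 h across a concentration range, incubated 72 h, then CCK-8 for 1 h; absorbance at 450 nm. IC50 as mean ± SD of three separate experiments.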

[3] = system: HeLa; experiment: Antiproliferative activity against human HeLa cells assessed as growth inhibition at 2 uM after 72 hrs by CCK-8 assay relative to control; assay type: functional; conditions: read-out: GI
[4] = system: HCT-116; experiment: Antiproliferative activity against human HCT116 cells assessed as decrease in cell viability after 72 hrs by CCK-8 assay; assay type: functional, cell-based; conditions: HCT-116, 72 h; outline: as §1
[5] = system: A549; experiment: Cell cycle arrest in human A549 cells assessed as accumulation of cells at G2/M phase at 0.5 uM after 48 hrs by propidium iodide staining-based flow cytometry (reference value: 13.62%); assay type: functional
[6] = system: A549; experiment: Induction of apoptosis in human A549 cells assessed as early apoptotic cells at 0.5 uM after 48 hrs by Annexin V-FITC/propidium iodide staining based flow cytometry (reference value: 1.19%); assay type: functional
Outline: (§2)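 A549 seeded 4×10⁶ cells/well, dosed after 12 h with compound at various concentrations, harvested after 48 h. Resuspended in annexin-binding buffer, stained with Annexin V-FITC and propidium iodide for 15 min in the dark, analysed by flow cytometry; means of three separate experiments.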

[7] = system: A549; experiment: Induction of apoptosis in human A549 cells assessed as late apoptotic cells at 2 uM after 48 hrs by Annexin V-FITC/propidium iodide staining based flow cytometry (reference value: 0.637%); assay type: functional; outline: as §2
[8] = system: A549; experiment: Induction of apoptosis in human A549 cells assessed as viable cells at 2 uM after 48 hrs by Annexin V-FITC/propidium iodide staining based flow cytometry (reference value: 98%); assay type: functional; conditions: A549, 48 h, read-out: Activity; outline: as §2
[9] = system: HeLa; experiment: Antiproliferative activity against human HeLa cells assessed as growth inhibition at 8 uM after 72 hrs by CCK-8 assay relative to control; assay type: functional; conditions: read-out: GI
[10] = system: A549; experiment: Induction of apoptosis in human A549 cells assessed as early apoptotic cells at 2 uM after 48 hrs by Annexin V-FITC/propidium iodide staining based flow cytometry (reference value: 1.19%); assay type: functional; outline: as §2
[11] = system: A549; experiment: Induction of apoptosis in human A549 cells assessed as late apoptotic cells at 1 uM after 48 hrs by Annexin V-FITC/propidium iodide staining based flow cytometry (reference value: 0.637%); assay type: functional; outline: as §2
[12] = system: A549; experiment: Induction of apoptosis in human A549 cells assessed as early apoptotic cells at 1 uM after 48 hrs by Annexin V-FITC/propidium iodide staining based flow cytometry (reference value: 1.19%); assay type: functional; outline: as §2
[13] = system: A549; experiment: Induction of apoptosis in human A549 cells assessed as necrotic cells at 0.5 uM after 48 hrs by Annexin V-FITC/propidium iodide staining based flow cytometry (reference value: 0.135%); assay type: functional; outline: as §2
[14] = system: A549; experiment: Cell cycle arrest in human A549 cells assessed as accumulation of cells at G0/G1 phase at 2 uM after 48 hrs by propidium iodide staining-based flow cytometry (reference value: 73.35%); assay type: functional
[15] = system: SMMC-7721; experiment: Antiproliferative activity against human SMMC7721 cells assessed as growth inhibition at 2 uM after 72 hrs by CCK-8 assay relative to control; assay type: functional; conditions: SMMC-7721, 72 h, read-out: GI
[16] = system: A549; experiment: Antiproliferative activity against human A549 cells assessed as growth inhibition at 2 uM after 72 hrs by CCK-8 assay relative to control; assay type: functional; conditions: A549, 72 h, read-out: GI
[17] = system: A549; experiment: Induction of apoptosis in human A549 cells assessed as necrotic cells at 2 uM after 48 hrs by Annexin V-FITC/propidium iodide staining based flow cytometry (reference value: 0.135%); assay type: functional; outline: as §2
[18] = system: HCT-116; experiment: Antiproliferative activity against human HCT116 cells assessed as growth inhibition at 8 uM after 72 hrs by CCK-8 assay relative to control; assay type: functional; conditions: HCT-116, 72 h, read-out: GI
[19] = system: A-375; experiment: Antiproliferative activity against human A375 cells assessed as growth inhibition at 2 uM after 72 hrs by CCK-8 assay relative to control; assay type: functional; conditions: A-375, 72 h, read-out: GI
[20] = system: A549; experiment: Cell cycle arrest in human A549 cells assessed as accumulation of cells at G2/M phase at 2 uM after 48 hrs by propidium iodide staining-based flow cytometry (reference value: 13.62%); assay type: functional
[21] = system: A549; experiment: Induction of apoptosis in human A549 cells assessed as viable cells at 1 uM after 48 hrs by Annexin V-FITC/propidium iodide staining based flow cytometry (reference value: 98%); assay type: functional; conditions: A549, 48 h, read-out: Activity; outline: as §2
[22] = system: A549; experiment: Induction of apoptosis in human A549 cells assessed as viable cells at 0.5 uM after 48 hrs by Annexin V-FITC/propidium iodide staining based flow cytometry (reference value: 98%); assay type: functional; conditions: A549, 48 h, read-out: Activity; outline: as §2
[23] = system: A549; experiment: Induction of apoptosis in human A549 cells assessed as late apoptotic cells at 0.5 uM after 48 hrs by Annexin V-FITC/propidium iodide staining based flow cytometry (reference value: 0.637%); assay type: functional; outline: as §2
[24] = system: A549; experiment: Cell cycle arrest in human A549 cells assessed as accumulation of cells at S phase at 2 uM after 48 hrs by propidium iodide staining-based flow cytometry (reference value: 12.83%); assay type: functional
[25] = system: A549; experiment: Cell cycle arrest in human A549 cells assessed as accumulation of cells at G0/G1 phase at 1 uM after 48 hrs by propidium iodide staining-based flow cytometry (reference value: 73.35%); assay type: functional
[26] = system: A549; experiment: Cell cycle arrest in human A549 cells assessed as accumulation of cells at G2/M phase at 1 uM after 48 hrs by propidium iodide staining-based flow cytometry (reference value: 13.62%); assay type: functional
[27] = system: A549; experiment: Antiproliferative activity against human A549 cells assessed as growth inhibition at 8 uM after 72 hrs by CCK-8 assay relative to control; assay type: functional; conditions: A549, 72 h, read-out: GI
[28] = system: SMMC-7721; experiment: Antiproliferative activity against human SMMC7721 cells assessed as decrease in cell viability after 72 hrs by CCK-8 assay; assay type: functional, cell-based; conditions: SMMC-7721, 72 h; outline: as §1
[29] = system: A549; experiment: Cell cycle arrest in human A549 cells assessed as accumulation of cells at S phase at 0.5 uM after 48 hrs by propidium iodide staining-based flow cytometry (reference value: 12.83%); assay type: functional
[30] = system: HeLa; experiment: Antiproliferative activity against human HeLa cells assessed as decrease in cell viability after 72 hrs by CCK-8 assay; assay type: functional, cell-based; outline: as §1
[31] = system: A-375; experiment: Antiproliferative activity against human A375 cells assessed as growth inhibition at 8 uM after 72 hrs by CCK-8 assay relative to control; assay type: functional; conditions: A-375, 72 h, read-out: GI
[32] = system: A-375; experiment: Antiproliferative activity against human A375 cells assessed as decrease in cell viability after 72 hrs by CCK-8 assay; assay type: functional, cell-based; conditions: A-375, 72 h; outline: as §1
[33] = system: A549; experiment: Induction of apoptosis in human A549 cells assessed as necrotic cells at 1 uM after 48 hrs by Annexin V-FITC/propidium iodide staining based flow cytometry (reference value: 0.135%); assay type: functional; outline: as §2
[34] = system: HCT-116; experiment: Antiproliferative activity against human HCT116 cells assessed as growth inhibition at 2 uM after 72 hrs by CCK-8 assay relative to control; assay type: functional; conditions: HCT-116, 72 h, read-out: GI
[35] = system: SMMC-7721; experiment: Antiproliferative activity against human SMMC7721 cells assessed as growth inhibition at 8 uM after 72 hrs by CCK-8 assay relative to control; assay type: functional; conditions: SMMC-7721, 72 h, read-out: GI
[36] = system: A549; experiment: Cell cycle arrest in human A549 cells assessed as accumulation of cells at G0/G1 phase at 0.5 uM after 48 hrs by propidium iodide staining-based flow cytometry (reference value: 73.35%); assay type: functional
[37] = Volume of distribution at steady state n ICR mouse at 4 mg/kg, iv after 0.08 to 24 hrs by LC-MS/MS analysis; assay type: ADME, organism-based; conditions: in vivo, read-out: Vdss
Outline: (§3)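 Male ICR mice (29.7~37.4 g), single iv dose 4 mg/kg in DMSO:40% SBE-β-CD 20:80 (v/v). Retro-orbital blood at 0.08–24 h into EDTA-K2 tubes; plasma protein-precipitated with acetonitrile containing internal standards, analysed by LC-MS/MS; n=3 per time point; noncompartmental analysis.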

[38] = Clearance in ICR mouse at 4 mg/kg, iv after 0.08 to 24 hrs by LC-MS/MS analysis; assay type: ADME, organism-based; conditions: in vivo; outline: as §3
[39] = Half life in ICR mouse at 4 mg/kg, iv after 0.08 to 24 hrs by LC-MS/MS analysis; assay type: ADME, organism-based; conditions: in vivo; outline: as §3
[40] = Toxicity against nude Balb/c mouse xenografted with human A549 cells assessed as no change in body weight at 25 mg/kg, ip administered twice per day for 21 days and measured every 3 days during compound dosing; assay type: organism-based; conditions: in vivo
Outline: (§4)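 Female BALB/c nude mice, 5–6 weeks, implanted s.c. in right axilla with 3×10⁶ A549 cells; randomized at ~95 mm³ tumor volume, 4 per group. Dosed ip 25 mg/kg twice daily for 21 days; vehicle controls got DMA & 5% Solutol HS-15 (5:95). Tumor size (V=length×width²/2) and body weight measured every 3 days; TGI from volume change relative to control.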

[41] = system: A549; experiment: Antitumor activity against human A549 cells xenografted in Balb/c nude mouse assessed as tumor growth inhibition at 25 mg/kg, ip administered twice per day for 21 days relative to control; assay type: functional; conditions: 504 h, read-out: TGI; outline: as §4

| Compound | Activity [1] [%] | IC50 [2] [µM] | inhibition of growth at 2 µM [3] [%] | IC50 [4] [µM] | Activity [5] [%] | Activity [6] [%] | Activity [7] [%] | viability at 2 µM [8] [%] | inhibition of growth at 8 µM [9] [%] | Activity [10] [%] | Activity [11] [%] | Activity [12] [%] | Activity [13] [%] | Activity [14] [%] | inhibition of growth at 2 µM [15] [%] | inhibition of growth at 2 µM [16] [%] | Activity [17] [%] | inhibition of growth at 8 µM [18] [%] | inhibition of growth at 2 µM [19] [%] | Activity [20] [%] | further results |
| --- | --- | --- | --- | --- | --- | --- | --- | --- | --- | --- | --- | --- | --- | --- | --- | --- | --- | --- | --- | --- | --- |
| Nc1ccc(F)cc1NC(=O)c1ccc(CNC(=O)/C=C/c2cccnc2)cc1 | 7.26 | 6.81 | 20.6 | 1.57 | 17.79 | 2.17 | 4.14 | 91 | 34.2 | 3.97 | 5.25 | 1.01 | 0.455 | 75.53 | 56.5 | 21.9 | 0.881 | 87.4 | 56.5 | 15.04 | viability at 1 µM [21]: 89%; viability at 0.5 µM [22]: 96.5%; Activity [23]: 0.898%; Activity [24]: 9.43%; Activity [25]: 74.07%; Activity [26]: 18.67%; inhibition of growth at 8 µM [27]: 85.6%; IC50 [28]: 8.63 µM; Activity [29]: 6.97%; IC50 [30]: 3.42 µM; inhibition of growth at 8 µM [31]: 71.7%; IC50 [32]: 4.77 µM; Activity [33]: 4.71%; inhibition of growth at 2 µM [34]: 61.1%; inhibition of growth at 8 µM [35]: 71.7%; Activity [36]: 75.24% |
| Nc1ccccc1NC(=O)c1ccc(COc2ccc(F)cc2)cc1 | – | – | – | – | – | – | – | – | – | – | – | – | – | – | – | – | – | – | – | – | Vd [37]: 2.33 L/kg; clearance [38]: 7.08 L/h/kg; half-life [39]: 33.6 min |
| CC(=O)Nc1ccc(C(=O)Nc2ccccc2N)cc1 [TACEDINALINE] | 6.73 | 16.4 | 23.5 | 6.39 | 15.37 | 1.17 | 9.92 | 83.3 | 29.1 | 3.68 | 5.87 | 3.92 | 4.6 | 77.38 | 23.5 | 23.5 | 3.15 | 44 | 12.8 | 15.25 | Activity [40]: Non-Toxic; viability at 1 µM [21]: 89.7%; viability at 0.5 µM [22]: 92.4%; Activity [23]: 1.86%; Activity [24]: 7.37%; Activity [25]: 75.86%; Activity [26]: 17.41%; inhibition of growth at 8 µM [27]: 29.1%; inhibition in vivo at 25 mg/kg [41]: 46.8%; IC50 [28]: 14.1 µM; Activity [29]: 7.64%; IC50 [30]: 13.4 µM; inhibition of growth at 8 µM [31]: 46.4%; IC50 [32]: 9.64 µM; Activity [33]: 0.521%; inhibition of growth at 2 µM [34]: 13%; inhibition of growth at 8 µM [35]: 29.1%; Activity [36]: 76.99% |
